Screening data (PubChem BioAssay)
Mcl1-Bid inh: Mcl-1/Bid binding inhibitors, primary screen, biochemical, TR-FRET, 1536-well. inhibition, % at 21.7 µM. Induced myeloid leukemia cell differentiation protein Mcl-1 (Homo sapiens), Q07820. AID 1021, 2008. 220,000 tested, 0.97% active. TR-FRET Mcl-1/Bid-Dy647 peptide binding;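 active = compounds that cut the binding signal by more than half at the single screening dose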;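 note: His-tagged Mcl-1 with europium anti-His antibody binding Bid BH3 peptide; 0% = Mcl-1 plus peptide wells and 100% = peptide-only wells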
14-3-3 Bad inh: inhibitors of 14-3-3 zeta/Bad binding, primary screen, biochemical, TR-FRET, bovine 14-3-3 zeta | inhibition, % at 21.7 µM | 220,000 tested, 0.71% active | AID 781, 2007 | TR-FRET 14-3-3zeta/Dy647-pBad peptide displacement, 1 h | 14-3-3 protein zeta/delta (Bos taurus), P63103;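 active = inhibition above about 70%, limit read from the data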;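 note: 0% = full 14-3-3 plus peptide FRET controls and 100% = background without 14-3-3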
Target sequence (P63103 whole entry, looked up): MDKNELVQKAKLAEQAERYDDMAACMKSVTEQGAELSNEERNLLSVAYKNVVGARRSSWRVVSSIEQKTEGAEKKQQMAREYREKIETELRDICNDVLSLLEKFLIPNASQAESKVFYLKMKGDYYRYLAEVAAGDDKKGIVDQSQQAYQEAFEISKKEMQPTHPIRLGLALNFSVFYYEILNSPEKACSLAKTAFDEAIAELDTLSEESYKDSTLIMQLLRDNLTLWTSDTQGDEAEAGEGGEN
Hck Nef HTS: inhibitors of Nef-activated human Hck kinase, primary screen, biochemical, Z-Lyte FRET, 384-well, Hck-YEEI; 220,000 tested, 0.68% active; Tyrosine-protein kinase HCK (Homo sapiens), P08631; AID 463187, 2010; inhibition, % at 20 µM; Recombinant Hck-YEEI plus Nef, Z-Lyte FRET kinase assay;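 active = Hck-Nef kinase inhibition above about 50%, limit read from the data; inactive = inhibition below that limit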;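 note: 0% = DMSO with Hck plus Nef and 100% = Hck alone without Nef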
Mcl-1 Bim block: inhibitors of Bim peptide binding to Mcl-1, primary screen, biochemical, bead-based flow cytometry, multiplex | inhibition, % at 10 µM | Induced myeloid leukemia cell differentiation protein Mcl-1 (Homo sapiens), Q07820 | Bim peptide-Mcl-1 binding | 190,000 tested, 0.1% active | AID 1009, 2008; in the data active = inhibition above about 40%;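 note: 0% = no compound tracer wells and 100% = peptide blocker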
Mcl1 Noxa PPI: Mcl-1/Noxa binding inhibitors, primary screen, biochemical, TR-FRET, 1536-well; TR-FRET Mcl-1/Noxa peptide binding, 2 h; inhibition, % at 21.7 µM; 220,000 tested, 1.5% active; AID 1022, 2008;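 active = compounds that cut the protein-peptide binding signal by more than 50% relative to plate controls in a single-dose test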;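 note: His-tagged Mcl-1 with rhodamine Noxa BH3 peptide and terbium anti-His antibody; 0% = Mcl-1 plus Noxa peptide wells and 100% = peptide-only wells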
Calb biofilm kill: clotrimazole potentiators killing C. albicans biofilm, primary screen, 4-compound mixtures | C. albicans biofilm persisters + clotrimazole, fluorescence viability; primary screen in compound mixtures of four per well | inhibition, % at 7.6 µM | 120,000 tested, 0.02% active;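 active = inhibition above 30.3% in the primary screen of four-compound pools, then above 30% when the compound was retested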;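 note: compounds exposed to preformed 24 h biofilms for 48 h; 0% = untreated biofilm control and 100% = clotrimazole plus chlorhexidine kill blank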
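System: C. albicans CAF4-2 wild-type biofilms; Medium: RPMI/MOPS medium, pH 7.0; Reagent: Clotrimazole, 50 µg/mL; Times: biofilm formation 24 h, compound exposure 48 h, 37 °C; Detection: 2-h Alamar Blue fluorescence, 535/590 nm excitation/emission; Evaluation: percent inhibition of biofilm viability.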
* hit, by the source's call; x = no result given. In the library only some 3.2% were active in any assay of this set; here they are far more common.

SMILES	Mcl1-Bid inh	14-3-3 Bad inh	Hck Nef HTS	Mcl-1 Bim block	Mcl1 Noxa PPI	Calb biofilm kill
O=C(NCCCN1CCOCC1)C(=O)N/N=C/c1ccc(F)cc1	-23	-8	23	-2	2	20
CCOC(=O)N1CCN(c2nc3ccc(C(=O)c4ccccc4)cc3n3cnnc23)CC1	2	4	36	x	6	22
CCOC(=O)c1ccccc1NC(=O)Cn1cnc2c(oc3ccccc32)c1=O	0	-8	1	0	-43	x
COC(=O)c1ccc2nc(C)c(C)nc2c1	10	5	1	0	-18	x
CN1CCN(C(=O)C23CCC(C)(c4nc5ccccc5nc42)C3(C)C)CC1 (stereo not drawn)	8	-1	1	0	-10	x
COCCNC(=S)NCCCNc1nc2cc3c(cc2cc1C#N)OCO3	-37	2	70*	-3	-2	x
O=c1[nH]ncc(N/N=C\c2ccncc2)c1Cl	-34	-5	43	2	7	10
CCOC(=O)CSc1nc(N)c(C(=O)Nc2ccc(N(C)C)cc2)s1	-50	-3	1	-6	90*	x
CCOC(=O)c1ccc(NS(=O)(=O)c2cnc[nH]2)cc1	-20	11	-3	-2	5	x
CCOc1cccc2cc(C(=O)NCCC3=CCCCC3)c(=O)oc12	-13	4	8	-1	7	17
CCOC(=O)c1sc(-c2ccccc2)cc1NC(=O)c1ccc(S(=O)(=O)N(CCOC)CCOC)cc1	-14	-4	-1	-7	-1	9
Cc1c(NC(=O)CN2c3ccccc3CC2C)c(=O)n(-c2ccccc2)n1C (stereo not drawn)	-43	-9	1	-2	8	15
Cn1c(N)c(C(=O)COC(=O)c2ccc(Cl)c(S(=O)(=O)N3CCCC3)c2)c(=O)n(C)c1=O	-40	1	30	x	10	21
CCS(=O)(=O)NCc1ccc2c(c1)cc(C)n2C	70*	6	0	0	32	x
O=C(CSc1nc(-c2ccc(F)cc2)cs1)N1CCN(C(=O)c2ccco2)CC1	-15	-16	-2	0	4	x
Cc1ccc(S(=O)(=O)c2cc3c(=O)n4ccccc4nc3n(CC3CCCO3)c2=N)cc1 (stereo not drawn)	x	x	4	x	x	x
N#CCCN(Cc1cccs1)C(=O)c1ccc(Cl)cc1	-3	-5	7	x	11	11
O=C(COc1ccccc1)Nc1ccc2c(c1)Cc1cc(NC(=O)COc3ccccc3)ccc1-2	22	28	1	113*	20	12
CCC1=NN2C(=N)/C(=C\c3ccc(SCc4ccco4)o3)C(=O)N=C2S1	-14	-1	-17	5	64*	x
CCOc1ccc(OCCn2nnc3ccccc3c2=O)cc1	-10	-9	21	-1	2	11
O=C(O)c1ccc(N2C(=O)CCCC2=O)cc1	-28	3	11	x	59*	21
COc1cc(O)c(/C=N/NC(=O)c2ccncc2)c(OC)c1[N+](=O)[O-]	-62	-17	20	1	53*	14
CCCCc1cc(=O)oc2c(CN(C)C)c(O)c(Cl)cc12	-37	x	117*	1	6	x
OCCNc1nc(Nc2ccccc2)nc(Nc2ccccc2)n1	-1	2	0	-1	92*	x
O=C(N/N=C/c1ccc(OC(=O)c2cccs2)cc1)c1cccc(F)c1	9	72*	2	x	25	x
Cc1ccc2nc(/C(C#N)=C/c3ccc(-c4cccc([N+](=O)[O-])c4)o3)[nH]c2c1	36	39	24	0	80*	0
COc1cccc(C2C(C(=O)Nc3nc4ccccc4s3)=C(C)NC3=C2C(=O)CC(C)(C)C3)c1OC (stereo not drawn)	-16	1	57*	-2	3	x
CC(=O)Oc1ccc(Cl)cc1/C=C/c1ccc2ccccc2n1	97*	0	0	-7	22	14
